The source of these data is ChEMBL document CHEMBL1134015 (Bioorg Med Chem Lett, 2001).

Test [1] deals with Mus musculus. Briefly: In vivo anaesthetic activity after intravenous administration in MF-1 mice was determined by loss of righting reflex using probit analysis. Type of test: functional.
The test system of test [2] is GABA-A receptor; anion channel. Briefly: Inhibition of [35S]TBPS binding to Gamma-aminobutyric acid A (GABA-A) receptor of rat whole brain membranes (inactive). The test is classed as cell membranes. In outline:
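Rat whole-brain membranes. Inhibition of [35S]TBPS radioligand binding at the GABA-A receptor. […] Means of three experiments.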

In test [3] the target is GABA-A receptor; anion channel. Nature of the test: Inhibition of [35S]TBPS binding to Gamma-aminobutyric acid A receptor of rat brain membranes. Type of test: cell membranes, Membrane.
Test [4] relates to Mus musculus. Briefly: In vivo anaesthetic activity after intravenous administration in MF-1 mice was determined by loss of righting reflex using probit analysis; Convulsant. The test is classed as functional, organism-based.
For test [5], the species on record is Rattus norvegicus. Briefly: Time required to gain the righting reflex in male Wistar rats. Type of test: functional, organism-based.
The species entered for test [6] is Rattus norvegicus. Nature of the test: Maximum BSR reached in male Wistar rats. The test is classed as functional.
For test [7], the species on record is Rattus norvegicus. Nature of the test: Time taken to reach the maximum BSR in male Wistar rats. Type of test: functional.
The species named for test [8] is Rattus norvegicus. Briefly: Time taken for 50% decrease in the BSR in male Wistar rats. The test is classed as functional.
For test [9], the species on record is Rattus norvegicus. Briefly: Time to the first 0.25 s burst suppression epoch(onset of anaesthesa) in male Wistar rats. Type of test: functional.
The species named for test [10] is Rattus norvegicus. Briefly: Burst suppression ratio (BSR) profile in male Wistar rats. Type of test: functional. In outline:
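Male Wistar rats (218–420 g), with extradural electrodes implanted and at least 7 days recovery, lightly hand-restrained. IV injection over 10 s into a tail vein by computer-controlled infusion pump. […] BSR extracted from EEG. Read-outs: onset (first 0.25 s burst-suppression epoch), time to max BSR, time to 50% BSR decrease, time to regain righting reflex. Mean and SEM.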

SMILES strings stand for the structures.

`CCOC(=O)C1CCN(Cc2cc(C(C)C)c(N)c(C(C)C)c2)CC1` displayed an HD50 with Mus musculus [1] of 14.4 µM/kg. The IC50 – broadly, the point on the concentration scale where inhibition reaches its midpoint – in test [2] was “Not Active”.

For `CC(C)c1cc(CN2CCOCC2)cc(C(C)C)c1`, the IC50 in test [3] is over 30 µM. In the test on Mus musculus [4], the HD50 result is reported as “Convulsant”.

With `CC(C)c1cc(CN(C)Cc2ccccc2)cc(C(C)C)c1O`, the concentration for half-maximal inhibition (IC50) in [3] was over 10 µM. This molecule returned an HD50 in the test with Mus musculus [1] of 25.1 µM/kg.

In the test filed under Rattus norvegicus [5], `CC(C)c1cc(CN2CCOCC2)cc(C(C)C)c1O` displayed a Recovery time of 3.8 min. For the same molecule, the “Max BSR” value in the test filed under Rattus norvegicus [6] is listed as 54.9%. The “Time to max. BSR” value in the test listed under Rattus norvegicus [7] is 40 s. In test [3], this molecule registered a 50% inhibitory concentration (IC50) of over 100 µM. The molecule further yielded an Offset time in the test filed under Rattus norvegicus [8] of 1.7 min. In the test filed under Rattus norvegicus [9], the Onset time is given as 16.2 s. In the test with Mus musculus [1], the HD50 amounted to 32 µM/kg. Besides, the BSR in the test filed under Rattus norvegicus [10] turned out to be 51 µM/kg.

Molecule `CC(C)c1cc(CN2CCOCC2)cc(C(C)C)c1N` gave a half-maximal inhibitory concentration (IC50) in test [3] of over 100 µM. Besides, the HD50 in the test on Mus musculus [1] stood at 36.5 µM/kg.

For the molecule `CCOC(=O)C1CCN(Cc2cc(C(C)C)c(O)c(C(C)C)c2)CC1`, the IC50 in test [3] was found to be 31 µM. This molecule registered an HD50 in the test on Mus musculus [1] of 19 µM/kg.

The molecule `CC(C)c1cccc(C(C)C)c1O` [PROPOFOL] showed a Recovery time in the test listed under Rattus norvegicus [5] of 5.2 min. The “Max BSR” value in the test listed under Rattus norvegicus [6] amounted to 55%. Also, the “Time to max. BSR” value in the test listed under Rattus norvegicus [7] was 30 s. In addition, the Offset time in the test filed under Rattus norvegicus [8] is 1.4 min. In the test listed under Rattus norvegicus [9], the Onset time is on record as 13.2 s. In the test with Mus musculus [1], the HD50 was 68 µM/kg.

The molecule `CC(C)c1cc(CN2CCSCC2)cc(C(C)C)c1N` had an IC50 in test [3] of over 100 µM. Moreover, the HD50 with Mus musculus [1] is 22.9 µM/kg.

`CC(C)c1cc(CCN2CCOCC2)cc(C(C)C)c1O` registered an IC50 in test [3] of over 100 µM. Further, the HD50 in the test with Mus musculus [1] came to 35.8 µM/kg.

`CC(C)c1cc(C(=O)CN2CCSCC2)cc(C(C)C)c1O` gave a 50% inhibitory concentration (IC50) in test [3] of over 10 µM. The HD50 in the test on Mus musculus [1] was determined as 68.5 µM/kg.

Molecule `CC(C)c1cc(CN2CCSCC2)cc(C(C)C)c1O` registered an IC50 in test [3] of 27.6 µM. This molecule returned an HD50 in the test with Mus musculus [1] of 25.5 µM/kg.

Take `CNc1c(C(C)C)cc(CN2CCOCC2)cc1C(C)C`: the IC50 in test [3] is over 100 µM. The HD50 with Mus musculus [1] is 51 µM/kg.

The molecule `CC(=O)N1CCN(Cc2cc(C(C)C)c(O)c(C(C)C)c2)CC1` gave an IC50 in test [3] of over 100 µM. The same molecule had an HD50 in the test with Mus musculus [1] of 38.8 µM/kg.

For the molecule `CC(C)c1cc(CN2CCOCC2)cc(C(C)C)c1N(C)C`, the 50% inhibitory concentration (IC50) in [3] was over 30 µM. The HD50 in the test with Mus musculus [1] was 83 µM/kg.

Consider `CC(=O)Nc1c(C(C)C)cc(CN2CCOCC2)cc1C(C)C`, for which the concentration for half-maximal inhibition (IC50) in test [3] was over 10 µM. The molecule further yielded an HD50 with Mus musculus [1] of over 282 µM/kg.
